Measured values from different studies.
LRRK2: Leucine-rich repeat serine/threonine-protein kinase 2 (LRRK2, Homo sapiens, UniProt Q5S007)
LRRK2 G2019S: Leucine-rich repeat serine/threonine-protein kinase 2 (LRRK2, Homo sapiens, UniProt Q5S007, G2019S)

Structure (SMILES) | target | assay | quantity | value
CN(C(=O)c1cnn2cccnc12)c1cc2c(cc1N1CCOCC1)C(=O)N(C[C@@H](F)C(C)(C)O)C2 | LRRK2 | target engagement in cells, BRET | EC50 | > 50000 nM
O=C(/C=C/c1ccc(O)c(O)c1)O[C@H](Cc1ccc(O)c(O)c1)C(=O)O | LRRK2 G2019S | enzyme activity, inhibitor, radiometric | IC50 | 496 nM
C[C@@H]1CN(c2cc(-c3nn(C)c4ccc(OC5(C)CC5)cc34)ncn2)C[C@H](C)O1 | LRRK2 | target engagement in cells, BRET | EC50 | > 50000 nM
O=c1ccc2cc(O)c(O)cc2o1 | LRRK2 | enzyme activity, inhibitor, radiometric | IC50 | 1730 nM
COc1cc(N2CCN(C)CC2)ccc1Nc1ncc2c(n1)N(C)c1ccccc1C(=O)N2 | LRRK2 | enzyme activity, inhibitor | IC50 | 70 nM
Cc1cnc(-c2ccc(-c3ccc(NC(=O)Nc4c(F)cc(F)cc4F)cc3F)c3c2C(=O)NC3)[nH]1 | LRRK2 | binding, competition with immobilised ligand | Kd | 260 nM
CC(=O)NC1CCN(c2ncnc3[nH]cc(-c4cccc(Cl)c4)c23)CC1 | LRRK2 | enzyme activity in cells, inhibitor | IC50 | 1100 nM
CC(Cc1ccc(O)c(O)c1)C(C)Cc1ccc(O)c(O)c1 (stereo not drawn) | LRRK2 G2019S | enzyme activity, inhibitor, radiometric | IC50 | 210 nM
COc1cc(N2CCN(C)CC2)ccc1Nc1ncc2c(n1)N(C)c1ccccc1C(=O)N2C | LRRK2 | enzyme activity, inhibitor | IC50 | 29 nM
